From ChEMBL document CHEMBL1155975, “Pentacyclo-undecane derived cyclic tetra-amines: synthesis and evaluation as potent anti-tuberculosis agents” (Eur J Med Chem, 2009)
Converted amounts (≈) assume the structure as drawn.

Legend:
[1] = tested on: Mycobacterium tuberculosis; assay: Antimycobacterial activity against Mycobacterium tuberculosis XDR infected in MDBK by BACTEC analysis; type: functional
Outline: (§1)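 Radiometric BACTEC 460 TB. Cultures were grown at 37 °C with stirring, inoculated into BACTEC vials at OD ~0.16 and grown to GI 500 (±50) as the primary culture. Compounds were diluted in methanol to 8–0.03125 µg/mL final. GI was recorded every 24 h, and a daily ΔGI >10 counted as growth. Strains were H37Rv (ATCC 25618) and XDR strain X194.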

[2] = tested on: Mycobacterium tuberculosis; assay: Antimycobacterial activity against Mycobacterium tuberculosis H37Rv after 21 days by broth macrodilution method; type: functional; conditions: 504 h
Outline: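 Triplicate tubes of Middlebrook 7H9 broth with casitone, glycerol and 10% OADC; methanol-dissolved compounds diluted twofold, 128–0.125 µg/mL. Inoculum from log-phase H37Rv, adjusted to McFarland 1 and diluted to 1 × 10^5 CFU/mL, 500 µL per tube. Compound-free and solvent controls included. Aerobic incubation at 37 °C, tubes read macroscopically every 7 days to day 21 for MIC.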

[3] = tested on: Mycobacterium tuberculosis; assay: Antimycobacterial activity against Mycobacterium tuberculosis H37Rv infected in MDBK by BACTEC analysis; type: functional; outline: as §1
[4] = Cytotoxicity against MDBK cells after 48 hrs by MTT assay; type: cell-based; conditions: Bos taurus
Outline: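 MDBK monolayers were grown in RPMI 1640 with 10% heat-inactivated FBS and pen/strep. Cells were seeded at 5 × 10^4 per well, settled 6 h, then exposed 42 h at 37 °C to compounds in 1% methanol diluted in media; the vehicle served as the 100% viability control. MTT was added for 3 h and formazan read at 570 nm. Runs were quintuplicate, repeated on two days; % cytotoxicity = 100 − (OD sample/OD control × 100).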

| Structure (SMILES) | MIC [1] | MIC [2] [µM] | MIC [3] [µM] | IC50 [4] [µM] |
| --- | --- | --- | --- | --- |
| CC1COc2c(N3CCN(C)CC3)c(F)cc3c(=O)c(C(=O)O)cn1c23 (centres undefined) [OFLOXACIN] | > 2 µg/mL |  |  |  |
| CC[C@@H](CO)NCCN[C@@H](CC)CO [ETHAMBUTOL] | > 2.5 µg/mL | 19.6 (≈ 4 µg/mL) |  |  |
| O=C(c1ccc([N+](=O)[O-])o1)N1CCCN(CCC23OC4(CCN5CCCN(C(=O)c6ccc([N+](=O)[O-])o6)CC5)C5C6CC(C7C6C4C72)C53)CC1 (centres undefined) |  | 23.2 (≈ 16 µg/mL) | > 11.6 |  |
| C1CNCCN(CCC23OC4(CCN5CCCNCC5)C5C6CC(C7C6C4C72)C53)C1 (centres undefined) |  | 155 (≈ 64 µg/mL) |  |  |
| NNC(=O)c1ccncc1 [ISONIAZID] | > 0.2 µg/mL |  |  |  |
| CO[C@H]1/C=C/O[C@@]2(C)Oc3c(C)c(O)c4c(O)c(c(/C=N/N5CCN(C)CC5)c(O)c4c3C2=O)NC(=O)/C(C)=C\C=C\[C@H](C)[C@H](O)[C@@H](C)[C@@H](O)[C@@H](C)[C@H](OC(C)=O)[C@@H]1C [RIFAMPIN] | > 1 µg/mL |  |  |  |
| O=C(c1ccc([N+](=O)[O-])o1)N1CCN(CCC23OC4(CCN5CCN(C(=O)c6ccc([N+](=O)[O-])o6)CC5)C5C6CC(C7C6C4C72)C53)CC1 (centres undefined) |  | 24.1 (≈ 16 µg/mL) | > 12.1 |  |
| CC(C)=CCC/C(C)=C/CC/C(C)=C\CN1CCN(CCC23OC4(CCN5CCN(C/C=C(\C)CC/C=C(\C)CCC=C(C)C)CC5)C5C6CC(C7C6C4C72)C53)CC1 (centres undefined) | 0.63 µM | 5.04 (≈ 4 µg/mL) | 0.32 (≈ 0.254 µg/mL) | 24 |
| CC(C)=CCC/C(C)=C/CNCCNC1C2CC3CC(C2)CC1C3 (centres undefined) [SQ109] |  |  | 0.63 (≈ 0.208 µg/mL) | 26 |
| OCCN(CCC12OC3(CCN(CCO)Cc4ccccc4)C4C5CC(C6C5C3C61)C42)Cc1ccccc1 (centres undefined) |  | 248 (≈ 128 µg/mL) |  |  |
| O=C(c1ccccc1)N1CCN(CCC23OC4(CCN5CCN(C(=O)c6ccccc6)CC5)C5C6CC(C7C6C4C72)C53)CC1 (centres undefined) |  | 216 (≈ 128 µg/mL) |  |  |
| NC[C@H]1O[C@H](O[C@H]2[C@H](O)[C@@H](O[C@H]3O[C@H](CO)[C@@H](O)[C@H](N)[C@H]3O)[C@H](N)C[C@@H]2N)[C@H](O)[C@@H](O)[C@@H]1O [KANAMYCIN] | > 5 µg/mL |  |  |  |
| CCCCCCCCCCN1CCN(CCC23OC4(CCN5CCN(CCCCCCCCCC)CC5)C5C6CC(C7C6C4C72)C53)CC1 (centres undefined) | 0.75 µM |  |  | 25 |
| CC(C)=CCC/C(C)=C\CN1CCN(CCC23OC4(CCN5CCN(C/C=C(\C)CCC=C(C)C)CC5)C5C6CC(C7C6C4C72)C53)CC1 (centres undefined) | 1.52 µM | 6.09 (≈ 4 µg/mL) | 0.76 (≈ 0.499 µg/mL) | 30 |
| c1ccc(CN2CCCN(CCC34OC5(CCN6CCCN(Cc7ccccc7)CC6)C6C7CC(C8C7C5C83)C64)CC2)cc1 (centres undefined) |  | 108 (≈ 64.1 µg/mL) |  |  |
| NCC[C@H](O)C(=O)N[C@@H]1C[C@H](N)[C@@H](O[C@H]2O[C@H](CN)[C@@H](O)[C@H](O)[C@H]2O)[C@H](O)[C@H]1O[C@H]1O[C@H](CO)[C@@H](O)[C@H](N)[C@H]1O [AMIKACIN] | > 5 µg/mL |  |  |  |
| c1ccc(CN2CCN(CCC34OC5(CCN6CCN(Cc7ccccc7)CC6)C6C7CC(C8C7C5C83)C64)CC2)cc1 (centres undefined) |  | 113 (≈ 64 µg/mL) |  |  |
| c1ccc(CNCCC23OC4(CCNCc5ccccn5)C5C6CC(C7C6C4C72)C53)nc1 (centres undefined) |  | 298 (≈ 128 µg/mL) |  |  |
